This is a sample that favours compounds with a hit; in the whole collection about 3.7% have one here.
Kir21 inh = blocks the mouse Kir2.1 inward-rectifier potassium channel | P35561 | 310,000 tested, 0.85% active | HEK293-Kir2.1, FluxOR thallium flux fluorescence; hits give low values | B-score at 10 µM;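 active = fluorescence ratio B-score at or below minus 3 SD of library scores, with starting-brightness B-score within 2 SD, cut at about -4.2 in these data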;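 also: channel flux triggered by added potassium and thallium sulfate stimulus; B-score of peak minus minimum fluorescence over baseline after thallium stimulus; more negative B-score means stronger Kir2.1 block with less thallium influx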
Target sequence (P35561 whole entry, looked up): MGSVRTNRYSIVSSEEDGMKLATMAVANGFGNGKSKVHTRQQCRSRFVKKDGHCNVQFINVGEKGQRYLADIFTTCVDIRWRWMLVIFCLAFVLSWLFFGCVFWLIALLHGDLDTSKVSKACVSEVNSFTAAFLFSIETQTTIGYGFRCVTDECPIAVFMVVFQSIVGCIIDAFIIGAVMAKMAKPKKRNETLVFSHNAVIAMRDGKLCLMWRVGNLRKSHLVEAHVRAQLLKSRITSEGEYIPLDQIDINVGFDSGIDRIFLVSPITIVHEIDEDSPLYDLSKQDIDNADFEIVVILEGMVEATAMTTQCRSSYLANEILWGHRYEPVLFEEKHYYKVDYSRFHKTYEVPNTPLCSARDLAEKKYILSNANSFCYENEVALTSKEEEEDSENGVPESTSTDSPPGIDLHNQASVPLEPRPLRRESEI
KCNK3 inh = human KCNK3 channel inhibition, primary screen | O14649 | CHO-KCNK3 thallium flux, FluxOR fluorescence; hits give low values | B-score at 10 µM | 340,000 tested, 0.84% active | AID 602410;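 active = B-score under library mean minus 4 SD, starting fluorescence ratio at most library mean plus 5 SD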;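 also: more negative B-score means stronger inhibition of thallium flux through KCNK3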
hERG rescue = compounds protecting human hERG from proarrhythmic drug block; 310,000 tested, 0.51% active; CHO-hERG, FluxOR thallium flux, dofetilide IC70 present; activation (rescue from dofetilide block), less the hit threshold, % at 10 µM; Q12809;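 active = activation above the mean of controls blocked by dofetilide plus 5 SD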;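 also: thallium influx through hERG after potassium depolarization seen as dye fluorescence rise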
KCNQ1 act = potentiators or activators of human KCNQ1 potassium channel; P51787; CHO-K1 KCNQ1, thallium flux FluxOR fluorescence; hits give high values; B-score at 10 µM; 310,000 tested, 0.35% active; AID 2648;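 active = fluorescence ratio B-score, a plate-corrected score, at least three library SD, with initial intensity B-score within 5 SD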
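assay system = CHO-K1 cells stably expressing KCNQ1 | medium = assay buffer, equal DMSO in all wells | timing = 37 °C overnight plating, 90-min dark dye load, 20-min compound pretreatment | measured by = kinetic FluxOR thallium fluorescence, 10-s 1-Hz baseline, 110-s post-stimulus read | measure = fluorescence change relative to baseline, converted to B score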
KCNK9 inh = inhibitors of human KCNK9 two-pore domain potassium channel; 310,000 tested, 1.2% active; B-score at 10 µM; HEK293 KCNK9, FluxOR thallium flux fluorescence; hits give low values;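 active = ratio B-score over 3 SD below the library mean, with starting fluorescence within 5 SD of its mean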;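 also: negative B-score means less thallium flux so channel inhibition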
KCNQ1 block = blocks the human KCNQ1 potassium channel; P51787; CHO-K1 KCNQ1, FluxOR thallium flux fluorescence; hits give high values; B-score at 10 µM; 310,000 tested, 1.3% active; AID 2642;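 active = compounds whose thallium flux B-score, printed positive for inhibition, exceeds three library SD while starting fluorescence stays within three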;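 also: channel opened by potassium depolarization with thallium stimulus after 20 min compound exposure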
KCNK9 inh conf = human KCNK9 inhibitor confirmation. HEK293 KCNK9 cells, FluxOR thallium flux fluorescence. inhibition, % at 10 µM. 4,900 tested, 43% active. shares compounds with KCNK9 inh;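 active = thallium signal inhibited by more than 5 SD of the compound-free buffer control wells, on both duplicate plates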;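 also: 0% = assay buffer control wells without compound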
Kir21 sel = selectivity of KCNK9 modulators against mouse Kir2.1; shares compounds with KCNK9 inh; Kir2.1 cells, FluxOR thallium flux fluorescence; inhibition, % at 10 µM; 4,900 tested, 4% active; AID 492993;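 active = thallium signal drop more than 5 SD beyond the mean of the no-compound control wells, seen in both duplicate plates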;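 also: signal is fluorescence rise after thallium addition divided by baseline fluorescence; plate controls were assay buffer only for no effect and full block by chlorpromazine control for full effect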
HEK293 Tl ctr = non-induced cell nonspecific activity of KCNK9 modulators; 4,900 tested, 40% active; shares compounds with KCNK9 inh; inhibition, % at 10 µM; non-induced KCNK9-HEK293, FluxOR thallium flux; AID 492997;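 active = thallium signal drop beyond 5 SD of the untreated control mean, on both duplicate plates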;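 also: plate controls were buffer only IC0 wells for no effect and SID17386958 at its maximal inhibitory level for full effect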
* = called active by the depositor; i = inactive; · = no result shown.

SMILES	Kir21 inh	KCNK3 inh	hERG rescue	KCNQ1 act	KCNK9 inh	KCNQ1 block	KCNK9 inh conf	Kir21 sel	HEK293 Tl ctr
CCOC(=O)/C(=C/c1cn(C)c2ccccc12)NC(=O)c1ccccc1	2.3	i	-4	i	i	i	·	·	·
CCn1c(C)cc(C=C2C(=O)c3ccccc3C2=O)c1C	0.13	i	-6	i	i	i	·	·	·
CC1CCN(CCCNC(=O)CCNC(=O)Cn2cnc3ccccc3c2=O)CC1	-2	i	-5	i	i	i	·	·	·
CC(=O)c1ccc(OCc2cc(C(=O)N3CCC(c4ccncc4)CC3)no2)cc1	-1.1	i	-15	i	i	i	·	·	·
COc1ccc(OCC(=O)N2c3ccccc3CC2C)c([N+](=O)[O-])c1 (configuration not stated)	·	i	·	·	·	·	·	·	·
CC1(c2ccc(OC(F)F)cc2)NC(=O)N(CC(=O)Nc2ccc3c(c2)OCO3)C1=O (configuration not stated)	-1.1	i	-16	13*	-9.8*	i	i	i	31%*
O=S(=O)(c1cccs1)N1CCN(CCc2ccccc2)CC1	0.42	i	-3	i	i	i	·	·	·
COc1cc2c(cc1OC)[C@@H](NC(=O)CCC1CCCCC1)[C@H](O)C2	·	i	·	·	·	·	·	·	·
Cc1ccc(S(=O)(=O)N2CCCCC2)cc1NC(=O)Cn1ncc(Cl)c(Cl)c1=O	·	i	·	·	·	·	·	·	·
O=C(NN1C(=O)c2ccccc2NC1c1ccco1)c1ccc([N+](=O)[O-])cc1 (configuration not stated)	-1.4	i	-18	i	i	i	·	·	·
Cn1c(SCc2cccc([N+](=O)[O-])c2)nc2ccccc2c1=O	·	i	·	·	·	·	·	·	·
O=C(Nc1ccccc1Cc1ccccc1)c1ccncc1	2.7	i	-9	i	i	i	·	·	·
Cc1ccc(CSCc2ccc(C(=O)NC3CC3)o2)cc1	1	i	-3	i	i	i	·	·	·
CCOC(=O)C1=C(C)OC(N)=C(C#N)C1c1cccs1 (configuration not stated)	-2.5	i	-6	i	i	i	·	·	·
CCCCn1c(SCc2nc(N)nc(Nc3ccccc3C)n2)nc2ccccc2c1=O	1.2	i	-4	i	-9.5*	i	40%*	i	i
Cc1c(C)c(C)c(S(=O)(=O)N2CCSCC2)c(C)c1C	1.4	i	-7	i	i	i	·	·	·
O=C(c1cc(COc2cccc(C(F)(F)F)c2)on1)N1CCC(c2ccccc2)CC1	1.2	i	-5	i	i	i	·	·	·
Fc1ccc(Cn2nnnc2C(c2ccc(Cl)cc2)N2CCSCC2)cc1 (configuration not stated)	-1.7	i	-8	i	-9.4*	i	40%*	i	44%*
O=C(NCCO)c1c(O)c2cccc3c2n(c1=O)CC3	0.2	i	-7	i	i	i	·	·	·
CCC/C(O)=C1\C(=O)CC(C)(C)CC1=Nc1ccc(OC)cc1	-0.54	i	-12	i	i	i	·	·	·
NC(=O)CSc1nnc(-c2cccs2)n1Cc1ccco1	1.2	i	-9	i	i	i	·	·	·
COc1cccc(CNC(=O)c2cc3c(C)nc4ccccc4c3o2)c1	0.92	i	-14	i	i	i	·	·	·
CN(C)S(=O)(=O)c1ccc(N2CCCC2)c(C(=O)Nc2ccccc2OC(F)F)c1	0.18	i	-8	i	i	i	i	i	i
Cc1cccc(N(C(=O)c2csnn2)C(C(=O)NC(C)(C)C)c2cccs2)c1 (configuration not stated)	-1.1	i	1	i	i	i	·	·	·
Cc1ccccc1OC1C(=O)N(Cc2ccc3c(c2)OCO3)C1c1sccc1C (configuration not stated)	0.09	i	-3	i	i	i	·	·	·
SMILES	Kir21 inh	KCNK3 inh	hERG rescue	KCNQ1 act	KCNK9 inh	KCNQ1 block	KCNK9 inh conf	Kir21 sel	HEK293 Tl ctr
CC[n+]1c(/C=C/c2ccc(N(C)C)cc2)ccc2ccccc21	-14*	i	-25	i	-12*	i	60%*	85%*	60%*
Cn1c(=O)c2c(nc(CN3CCN(c4ccccc4F)CC3)n2CCCc2ccccc2)n(C)c1=O	0.39	i	-7	i	i	i	i	i	i
COc1cc(/C=N/N2C(=O)c3ccccc3NC2(C)c2cccc([N+](=O)[O-])c2)cc(Br)c1O (configuration not stated)	1.5	i	-16	i	-14*	i	56%*	i	46%*
Oc1ccccc1C1=Nc2ccccc2N=C(c2cccs2)C1	0.05	i	-24	i	-10*	i	42%*	i	34%*
O=C1C2=C(CCCC2)C(=O)N1c1cccc(OCCBr)c1	0	i	-8	i	i	i	·	·	·
CCN(C(=O)CSc1ncccc1C(=O)Oc1cccc([N+](=O)[O-])c1)c1cccc(C)c1	0.7	i	-8	i	-19*	i	52%*	i	28%*
CCSc1nc(C2CC2)cc(-c2ccco2)c1C#N	0.32	i	-12	i	i	i	·	·	·
Cc1cc(C(F)(F)F)n(-c2nc(C(=O)N/N=C/c3ccc(F)cc3)cs2)n1	0.26	i	-14	i	i	i	·	·	·
Cc1ccc(-c2nc(CN(C)Cc3cccc4cnccc34)c(C)o2)s1	-1.4	i	-14	i	i	i	·	·	·
CC(C)=CCc1c2c(c(O)c3c(=O)c4c(oc13)-c1cc(O)c(O)cc1OC4C=C(C)C)C=CC(C)(C)O2 (configuration not stated)	1.3	·	-6	i	i	i	·	·	·
O=C(NCCN1C(=O)S/C(=C\c2ccc(OC(F)F)cc2)C1=O)C1=COCCO1	0.12	i	-9	i	i	i	i	i	i

From PubChem BioAssay
